# Data taken from ChEMBL document CHEMBL4382274, “NQO1-Selective Activated Prodrug of Triptolide: Synthesis and Antihepatocellular Carcinoma Activity Evaluation” (ACS Med Chem Lett, 2018).
# The source made the active and inactive calls. The rule behind the calls is not given here.
# Columns and labels:
# HepG2 [1] = assay: Cytotoxicity against human HepG2 cells up to 20 uM after 48 hrs by XTT assay; type: functional, cell-based
# HepG2 [2] = assay: Cytotoxicity against human HepG2 cells after 48 hrs by XTT assay; type: functional, cell-based; details: HepG2, 48 h
# [3] = molecular target: T1, NAD(P)H dehydrogenase [quinone] 1 (Homo sapiens, UniProt P15559); assay: Prodrug activation in human HepG2 cell lysates assessed as NQO1-mediated CX-21 formation at 10 uM after 60 mins in presence of NADPH and NQO1 inhibitor dicoumarol by HPLC analysis; type: subcellular, Lysate; details: hepg2, 1 h
# Hepatocyte = assay: Cytotoxicity against primary hepatocytes (unknown origin) after 48 hrs by XTT assay; type: cell-based
# [4] = Toxicity in Balb/c nude mouse xenografted with human HepG2 cells assessed as change in body weight at 0.3 to 1 mg/kg, ip administered once daily for 15 days measured during compound dosing; type: organism-based; details: in vivo, 360 h
# Procedure, shortened: (§1)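 HepG2 xenograft in nude mice. Dosing began one week after cell inoculation, ip once daily for two weeks. Tumor volume was followed during treatment, tumor weight taken at the end, and body weight monitored throughout. n = 8 mice/group; Student's t test against control.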
# Keratinocyte = assay: Cytotoxicity against human keratinocytes after 48 hrs by XTT assay; type: cell-based
# [5] = Hepatotoxicity in Balb/c nude mouse xenografted with human HepG2 cells assessed as pathological abnormalities at 0.3 to 1 mg/kg, ip administered once daily for 15 days by hematoxylin and eosin staining based microscopic analysis; type: toxicity, organism-based; details: in vivo, 360 h
# [6] = molecular target: T1, NAD(P)H dehydrogenase [quinone] 1; assay: Prodrug activation in human HepG2 cell lysates assessed as NQO1-mediated triptolide formation at 10 uM after 60 mins in presence of NADPH and NQO1 inhibitor dicoumarol by HPLC analysis; type: subcellular, Lysate; details: hepg2, 1 h
# A549 = assay: Cytotoxicity against human A549 cells after 48 hrs by XTT assay; type: functional, cell-based; details: A549, 48 h
# [7] = Distribution half life in KM mouse at 1 mg/kg, ip administered as single dose; type: ADME, organism-based; details: in vivo, read-out: alphat1/2
# Procedure, shortened: (§2)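 Mice received a single ip dose at 1.0 mg/kg. Levels were measured in plasma, liver and kidney with a validated analytical method, and plasma was sampled over time to 2 h and beyond. Derived values were absorption, distribution and terminal half-lives, tmax, Cmax and AUC tissue/plasma ratios.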
# [8] = molecular target: NQO1 (NAD(P)H dehydrogenase [quinone] 1) (Homo sapiens, UniProt P15559); assay: Half life in human HepG2 cell lysates assessed as NQO1-mediated compound degradation at 10 uM in presence of NADPH by HPLC analysis; type: ADME, subcellular, Lysate
# [9] = Terminal half life in KM mouse at 1 mg/kg, ip administered as single dose; type: ADME, organism-based; details: in vivo, read-out: beta t1/2; procedure, shortened: as §2
# CYP450 = CYP450 (Homo sapiens, UniProt P04798+P05177+P05181+P08684+P10632+P10635+P11509+P11712+P13584+P20813+P20815+P20853+P24462+P24903+P33260+P33261+P51589+P78329+P98187+Q02928+Q08477+Q16678+Q16696+Q5TCH4+Q6VVX0+Q7Z449+Q8TAV3+Q96SQ9+Q9HB55); assay: Half life in human liver microsomes assessed as CYP450-mediated compound degradation at 10 uM by UV-HPLC analysis; type: ADME
# Procedure, shortened: (§3)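 Compound was incubated for 1 h in vitro in human plasma or human liver microsomes, and half-life was determined from its disappearance.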
# HepG2 [10] = assay: Antitumor activity against human HepG2 cells xenografted in Balb/c nude mouse assessed as reduction in tumor growth at 0.3 to 1 mg/kg, ip administered once daily for 15 days; type: functional, organism-based; procedure, shortened: as §1
# [11] = Hepatotoxicity in Balb/c nude mouse xenografted with human HepG2 cells assessed as effect on serum AST levels at 0.3 to 1 mg/kg, ip administered once daily for 15 days; type: toxicity, organism-based; details: in vivo, 360 h
# Procedure, shortened: (§4)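 Nude mice were dosed ip every day for 15 days at 0.2 mg/kg (reference), 0.3 mg/kg or 1.0 mg/kg. Serum ALT, AST, creatinine and BUN were measured. Kidney sections were H&E stained and examined at X200. Comparisons were made against control.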
# [12] = Cmax in KM mouse at 1 mg/kg, ip administered as single dose; type: ADME, organism-based; design: dose 1 mg/kg, route intraperitoneal; details: in vivo; procedure, shortened: as §2
# [13] = molecular target: T1, NAD(P)H dehydrogenase [quinone] 1; assay: Prodrug activation in human HepG2 cell lysates assessed as NQO1-mediated CX-21 formation at 10 uM up to 60 mins in presence of NADPH by HPLC analysis; type: subcellular, Lysate; details: hepg2, 1 h
# [14] = Therapeutic index, ratio of IC50 for primary hepatocytes (unknown origin) to IC50 for human HepG2 cells; type: toxicity; details: primary hepatocytes (unknown origin) versus HepG2 cells, read-out: Ratio IC50
# HepG2 [15] = assay: Cytotoxicity against human HepG2 cells after 48 hrs in presence of NQO1 inhibitor dicoumarol by XTT assay; type: functional, cell-based
# [16] = Toxicity in Balb/c nude mouse at 1 mg/kg, ip; type: organism-based; details: in vivo
# Procedure, shortened: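 In a preliminary experiment, nude mice were given a single ip dose of 1.0 mg/kg and observed for toxic symptoms.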
# [17] = Hepatotoxicity in Balb/c nude mouse xenografted with human HepG2 cells assessed as effect on serum ALT levels at 0.3 to 1 mg/kg, ip administered once daily for 15 days; type: toxicity, organism-based; details: in vivo, 360 h; procedure, shortened: as §4
# [18] = Ratio of AUC in KM mouse kidney to plasma at 1 mg/kg, ip administered as single dose; type: ADME, organism-based; details: other tissue; procedure, shortened: as §2
# [19] = Ratio of AUC in KM mouse liver to plasma at 1 mg/kg, ip administered as single dose; type: ADME, organism-based; details: other tissue; procedure, shortened: as §2
# [20] = Plasma concentration in KM mouse at 1 mg/kg, ip administered as single dose after 2 hrs; type: ADME, organism-based; details: in vivo, BLD = below limit of detection; procedure, shortened: as §2
# [21] = Cytotoxicity against human skin fibroblasts after 48 hrs by XTT assay
# [22] = molecular target: T1, NAD(P)H dehydrogenase [quinone] 1; assay: Prodrug activation in human HepG2 cell lysates assessed as NQO1-mediated triptolide formation at 10 uM up to 60 mins in presence of NADPH by HPLC analysis; type: subcellular, Lysate; details: hepg2, 1 h
# [23] = Time at which plasma concentration stays above in vitro IC50 for antiproliferative activity against human HepG2 cells in KM mouse at 1 mg/kg, ip administered as single dose; type: organism-based; details: in vivo; procedure, shortened: as §2
# [24] = Tmax in KM mouse at 1 mg/kg, ip administered as single dose; type: ADME, organism-based; details: in vivo; procedure, shortened: as §2
# HeLa = assay: Cytotoxicity against human HeLa cells after 48 hrs by XTT assay; type: functional, cell-based
# [25] = Plasma concentration in KM mouse at 1 mg/kg, ip administered as single dose at 2 hrs post dose; type: ADME, organism-based; procedure, shortened: as §2
# [26] = molecular target: T2, General transcription and DNA repair factor IIH helicase/translocase subunit XPB (Homo sapiens, UniProt P19447); assay: Inhibition of […] ATPase activity in human HeLa cell nuclear extracts; type: cell-based
# T2 sequence (P19447 whole entry): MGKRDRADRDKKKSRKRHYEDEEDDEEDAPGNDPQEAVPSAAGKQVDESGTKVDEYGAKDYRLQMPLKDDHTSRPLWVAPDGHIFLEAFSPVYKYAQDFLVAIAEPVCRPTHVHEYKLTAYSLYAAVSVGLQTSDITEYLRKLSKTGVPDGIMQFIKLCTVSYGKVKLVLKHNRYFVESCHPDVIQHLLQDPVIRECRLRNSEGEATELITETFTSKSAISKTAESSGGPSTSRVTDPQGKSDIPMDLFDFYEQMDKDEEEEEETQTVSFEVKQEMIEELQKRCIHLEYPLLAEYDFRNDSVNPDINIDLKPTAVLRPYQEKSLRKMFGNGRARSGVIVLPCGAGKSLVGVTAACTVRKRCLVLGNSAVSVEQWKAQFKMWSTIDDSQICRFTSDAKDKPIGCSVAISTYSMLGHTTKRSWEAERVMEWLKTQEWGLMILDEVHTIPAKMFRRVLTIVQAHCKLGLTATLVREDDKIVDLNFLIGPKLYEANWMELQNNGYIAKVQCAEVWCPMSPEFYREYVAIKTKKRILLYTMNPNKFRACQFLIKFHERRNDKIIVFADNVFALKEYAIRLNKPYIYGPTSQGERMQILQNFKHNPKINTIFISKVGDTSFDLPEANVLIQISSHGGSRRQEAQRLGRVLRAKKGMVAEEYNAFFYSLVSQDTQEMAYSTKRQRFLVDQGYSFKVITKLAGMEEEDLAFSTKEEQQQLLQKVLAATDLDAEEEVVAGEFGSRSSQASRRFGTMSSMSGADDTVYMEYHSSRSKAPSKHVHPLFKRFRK
# carboxyl ester hydrolase = assay: Half life in human plasma assessed as carboxyl ester hydrolase-mediated compound degradation at 10 uM by UV-HPLC analysis; type: ADME, cell-free; procedure, shortened: as §3
# [27] = Toxicity in Balb/c nude mouse at 0.2 mg/kg, ip; type: organism-based; details: in vivo
# [28] = Renal toxicity in Balb/c nude mouse xenografted with human HepG2 cells assessed as increase in serum creatinine levels at 0.2 mg/kg, ip administered once daily for 15 days; type: organism-based; details: in vivo, 360 h
# Procedure, shortened: (§5)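 HepG2-xenografted nude mice were dosed every day for 15 days. Serum ALT, AST, creatinine and blood urea nitrogen were measured and compared with the control.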
# [29] = Toxicity in Balb/c nude mouse xenografted with human HepG2 cells assessed as change in body weight at 0.2 mg/kg, ip administered once daily for 15 days measured during compound dosing; type: organism-based; details: in vivo, 360 h
# Procedure, shortened: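 Xenografted nude mice (8/group) received ip doses once daily for two weeks, starting one week after HepG2 inoculation. Body weight was recorded throughout the treatment period.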
# [30] = Renal toxicity in Balb/c nude mouse xenografted with human HepG2 cells assessed as increase in serum BUN levels at 0.2 mg/kg, ip administered once daily for 15 days; type: organism-based; details: in vivo, 360 h; procedure, shortened: as §5
# [31] = Hepatotoxicity in Balb/c nude mouse xenografted with human HepG2 cells assessed as pathological abnormalities at 0.2 mg/kg, ip administered once daily for 15 days by hematoxylin and eosin staining based microscopic analysis; type: toxicity, organism-based; details: in vivo, 360 h
# [32] = Hepatotoxicity in Balb/c nude mouse xenografted with human HepG2 cells assessed as effect on serum ALT levels at 0.2 mg/kg, ip administered once daily for 15 days; type: toxicity, organism-based; details: in vivo, 360 h; procedure, shortened: as §5
# HepG2 [33] = assay: Antitumor activity against human HepG2 cells xenografted in Balb/c nude mouse assessed as reduction in tumor growth at 0.2 mg/kg, ip administered once daily for 15 days; type: functional, organism-based
# Procedure, shortened: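 HepG2 cells were inoculated into nude mice, and daily ip dosing began one week later and ran for two weeks. Tumour volume was followed over the treatment, and tumours were weighed and imaged at the end. n = 8 mice/group; Student's t test was used against the control.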
# [34] = Renal toxicity in Balb/c nude mouse xenografted with human HepG2 cells assessed as glomerular capillary loop lesions at 0.2 mg/kg, ip administered once daily for 15 days by hematoxylin and eosin staining based microscopic analysis; type: organism-based; details: in vivo, 360 h
# Procedure, shortened: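 After 15 days of daily dosing, kidneys from xenografted nude mice were sectioned, H&E stained and examined at ×200 for glomerular capillary loop lesions, alongside control sections.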
# [35] = Hepatotoxicity in Balb/c nude mouse xenografted with human HepG2 cells assessed as effect on serum AST levels at 0.2 mg/kg, ip administered once daily for 15 days; type: toxicity, organism-based; details: in vivo, 360 h; procedure, shortened: as §5
# T1 sequence (P15559 whole entry): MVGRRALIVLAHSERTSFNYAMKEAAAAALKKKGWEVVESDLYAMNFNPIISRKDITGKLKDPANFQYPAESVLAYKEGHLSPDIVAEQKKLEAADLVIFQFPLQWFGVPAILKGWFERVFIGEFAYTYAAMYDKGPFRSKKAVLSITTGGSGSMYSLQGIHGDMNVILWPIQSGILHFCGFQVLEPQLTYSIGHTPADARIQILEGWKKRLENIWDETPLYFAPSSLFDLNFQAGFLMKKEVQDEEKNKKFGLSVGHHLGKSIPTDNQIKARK
# Sequence of NQO1 (NAD(P)H dehydrogenase [quinone] 1) (P15559 whole entry): as above
smiles,measurement,setting,value
O=c1oc2ccccc2c(O)c1Cc1c(O)c2ccccc2oc1=O,Activity,HepG2 [1],inactive
CC1=C(C)C(=O)C(C(C)(C)CC(=O)O[C@@H]2[C@@]3(C(C)C)O[C@H]3[C@@H]3O[C@]34[C@]23O[C@H]3C[C@H]2C3=C(CC[C@@]24C)C(=O)OC3)=C(C)C1=O,IC50,HepG2 [2],54.3 nM
same,Drug metabolism,[3],Metabolite_Notdetected
same,IC50,Hepatocyte,540 nM
same,Activity,[4],Non-Toxic
same,IC50,Keratinocyte,> 1000 nM
same,Activity,[5],Non-Toxic
same,Drug metabolism,[6],Metabolite_Notdetected
same,IC50,A549,59.4 nM
same,half-life,[7],15.1 min
same,half-life at 10 µM,[8],7.27 min
same,half-life,[9],154 min
same,half-life at 10 µM,CYP450,> 60 min
same,Activity,HepG2 [10],Active
same,Activity,[11],Non-Toxic
same,Cmax,[12],243 ng/mL
same,Drug metabolism,[13],Metabolite_Detected
same,selectivity ratio,[14],9.89
same,Activity,HepG2 [15],inactive
same,Activity,[16],Non-Toxic
same,Activity,[17],Non-Toxic
same,Ratio,[18],< 5%
same,Ratio,[19],< 5%
same,Cp,[20],Bld
same,IC50,[21],> 1000 nM
same,Drug metabolism,[22],Metabolite_Detected
same,Time,[23],40 min
same,Tmax,[24],3 min
same,IC50,HeLa,38.2 nM
same,concentration at 2 h,[25],1.38 ng/mL
same,inhibition (INH),[26],Not Active
same,half-life at 10 µM,carboxyl ester hydrolase,> 60 min
CC(C)[C@]12O[C@H]1[C@@H]1O[C@]13[C@]1(O[C@H]1C[C@H]1C4=C(CC[C@@]13C)C(=O)OC4)[C@@H]2O [TRIPTOLIDE],Activity,[27],Non-Toxic
same,IC50,HepG2 [2],43.3 nM
same,IC50,Hepatocyte,37.7 nM
same,Activity,[28],Toxic
same,Activity,[29],Non-Toxic
same,Activity,[30],Toxic
same,Activity,[31],Non-Toxic
same,Activity,[32],Non-Toxic
same,Activity,HepG2 [33],Active
same,inhibition (INH),[26],Active
same,Activity,[34],Toxic
same,Activity,[35],Non-Toxic
